Laboratory results taken from PubChem BioAssay.
Results filed as inconclusive are left out.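 The calls were made as follows, unless noted: active = cell viability at or below a set limit in both duplicate runs, the limit being the all-compound median minus 4 SD (cut at about 23% in these data, passing the limit was not always enough); inconclusive = no clear call, values can overlap the other calls; inactive = the rest.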

Key:
[1] = S. cerevisiae growth inhibition in permissive medium (OD615), pilot counter-assay for S. cerevisiae lifespan shortening project, permissive growth control (AID 705;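 active = growth inhibition above 25% in both replicates, a cutoff set 3 SD above the mean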); conditions: OD615, 24 h, at 10 µM, stronger effect = higher value
How it was run: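 Material: engineered DeaD yeast; Compound: one dose 10 µM, DMSO 0.25% final; Detection: absorbance (optical density) at 615 nm; Buffer or medium: permissive raffinose/galactose medium; Timing: 24 h exposure, 30 °C.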

[2] = S. cerevisiae growth inhibition in restrictive medium, OD615, pilot screen, restrictive growth control, yeast lifespan reduction project (AID 706;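 active = growth inhibition above a set limit, 3 SD over mean compound inhibition, in both replicates, cut at about 43% in these data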;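 also: modified DeaD lifespan yeast strain shifted to restrictive glucose medium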); conditions: OD615, 48 h, at 10 µM, stronger effect = higher value
How it was run: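 Buffer or medium: restrictive glucose medium (CSMM-D); test system: modified S. cerevisiae; doses: single dose of 10 µM compound final, 0.25% DMSO; schedule: 48 h compound exposure at 30 °C; detection: absorbance (optical density) measured at 615 nm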

[3] = doxorubicin toxicity protection in MRP-1 cells – H69AR cells, CellTiter-Glo, duplicate, MRP-1 activator project, pilot screen (AID 807;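 active = viability increase at or above a cutoff of the median across tested compounds plus 3 SD, cut at about 8.5% in these data, passing the limit was not always enough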;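 also: compound pretreatment 18-22 h then 72 h combined with doxorubicin; 0% = doxorubicin alone and 100% = vehicle without doxorubicin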); conditions: H69AR viability with doxorubicin, CellTiter-Glo luminescence; at 10 µM; stronger effect = higher value
[4] = viability of HCT116 without oncogenic beta-catenin – human colon tumor cells, pilot screen (AID 823); conditions: HCT116 beta-catenin knockout viability, CellTiter-Glo, 60 h; at 10 µM; stronger effect = lower value;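 also: 0% = wells killed by 20 µM Hyamine and 100% = untreated DMSO cell wells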
[5] = viability of PTEN-null HCT116 cells – cell-based, HCT116 clonal line, CellTiter-Glo, pilot screen (AID 824;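 active = viability at or below 27.92% in each of two runs, the all-compound median minus 4 SD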;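 also: 0% = 20 µM Hyamine control and 100% = vehicle cell control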); conditions: HCT116 PTEN-deleted viability, 60 h, at 10 µM, stronger effect = lower value
[6] = RAM pathway blockade in budding yeast – dse1pr::URA3 reporter, 5-FOA selection, pilot screen (AID 869;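 active = inhibition over a set limit, the all-compound mean plus 3 SD, in both replicate runs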;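 also: 0% = DMSO wells with no growth and 100% = 10 µM 1-NA-PP1 with full growth; RAM network block rescues cells from 5-FOA so hits raise OD615 growth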); conditions: S. cerevisiae dse1pr::URA3 5-FOA growth, OD615, 2 d; at 10 µM; stronger effect = higher value; strain carries analog-sensitive mutant Cbk1 kinase
[7] = RAM signaling pathway blockade in yeast – S. cerevisiae, Pdr1DBD-CYC8 efflux-inhibited sensitized strain, primary screen (AID 1298;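 active = RAM network inhibition above 8.4% in each of two replicates, 3 SD over the compound average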;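 also: 0% = DMSO untreated cells without growth and 100% = 10 µM 1-NA-PP1 full growth; higher means more yeast growth rescued from 5-FOA killing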); conditions: S. cerevisiae cbk1-as DSE1-URA3 strain, 5-FOA growth OD615, 2 d; at 50 µM; stronger effect = higher value

O=C(CCS(=O)(=O)c1cccc2nonc12)N1CCOCC1
inactive: growth inhibition [1] -6.54% | growth inhibition [2] -14.3% | viability increase [3] -2.16% | viability [4] 88% | viability [5] 100% | inhibition [6] 2.56% | RAM network inhibition [7] 2.65%

CN(C)C(=O)N1CCC(C(=O)NCc2ccc(F)cc2)CC1
inactive: growth inhibition [1] 4.29% | growth inhibition [2] 9.94% | viability increase [3] -1.51% | viability [4] 104% | viability [5] 94.7% | inhibition [6] 0.865% | RAM network inhibition [7] 5.08%

COc1ccc(C2NC(=O)NC(O)(C(F)(F)F)C2C(=O)c2ccc(C)cc2)cc1 (stereo unspecified)
inactive: growth inhibition [1] 6.2% | growth inhibition [2] -7.89% | viability increase [3] -2.35% | viability [4] 100% | viability [5] 95.1% | inhibition [6] 0.56% | RAM network inhibition [7] -1.03%

CC(CN(C)Cc1ccccc1)OC(=O)C1COc2ccccc2O1 (stereo unspecified)
inactive: growth inhibition [1] -9.66% | growth inhibition [2] 6.59% | viability increase [3] 0.39% | viability [4] 101% | viability [5] 102% | inhibition [6] 1.3% | RAM network inhibition [7] 2.25%

O=C(O)CSC1c2ccccc2C(=O)N1Cc1ccccc1 (stereo unspecified)
inactive: growth inhibition [1] -13.6% | growth inhibition [2] -2.05% | viability increase [3] 2.07% | viability [4] 94.4% | viability [5] 93.7% | inhibition [6] 0.06% | RAM network inhibition [7] 0.3%

C/C(N)=C(/C#N)C(=O)CSc1n[nH]c(-c2ccccc2Br)n1
inactive: growth inhibition [1] -8.32% | growth inhibition [2] 8.69% | viability increase [3] 2.73% | viability [4] 110% | viability [5] 105% | inhibition [6] -0.48% | RAM network inhibition [7] -1.02%

CCCCN=C(C)C1=C(O)CSC1=O
inactive: growth inhibition [1] -1.78% | growth inhibition [2] 4.99% | viability increase [3] -1.7% | viability [4] 104% | viability [5] 99.7% | inhibition [6] 2% | RAM network inhibition [7] 3.8%

Cc1cc(C)cc(-n2cc3c(=O)n(C)c(=O)n(C)c3c2)c1
inactive: growth inhibition [1] -6.43% | growth inhibition [2] -0.345% | viability increase [3] -1.71% | viability [4] 102% | viability [5] 103% | inhibition [6] 0.155% | RAM network inhibition [7] 2.55%

CN(C)Cc1c(O)ccc2occ(C(O)c3ccccc3)c12 (stereo unspecified)
inactive: growth inhibition [1] -13.2% | growth inhibition [2] -4.58% | viability increase [3] -3.71% | viability [4] 77.2% | viability [5] 82.5% | inhibition [6] 1.07% | RAM network inhibition [7] 4.33%

O=C(Nc1cccc(OC(F)(F)F)c1)c1ccc(Br)o1
inactive: growth inhibition [1] -1.13% | growth inhibition [2] 9.08% | viability increase [3] 1.31% | viability [4] 81.6% | viability [5] 75.1% | inhibition [6] 2.96% | RAM network inhibition [7] 0.92%

Cc1noc(NS(=O)(=O)c2ccc(NC(=O)CSc3nc4c(cc3C#N)CCCC4)cc2)c1C
inactive: growth inhibition [1] 2.36% | growth inhibition [2] 3.98% | viability increase [3] 0.62% | viability [4] 109% | viability [5] 101% | inhibition [6] 2.52% | RAM network inhibition [7] 2.9%

COC(=O)C1=C(C)N(C)C(C)=C(C(=O)OC)C1c1cccc(Br)c1
inactive: growth inhibition [1] -16.7% | growth inhibition [2] 0.915% | viability increase [3] 0.06% | viability [4] 72% | viability [5] 67.4% | inhibition [6] 0.57% | RAM network inhibition [7] 9.03%

Cc1ccccc1-c1nnc(SCC(=O)Nc2ccc3c(c2)OCCO3)n1N
inactive: growth inhibition [1] -1.12% | growth inhibition [2] 10.1% | viability increase [3] -2.18% | viability [4] 96.7% | viability [5] 91.7% | inhibition [6] 0.6% | RAM network inhibition [7] -0.27%

Cc1cc(Nc2ccc(Br)c(C)c2)n2nc(C)nc2n1
inactive: growth inhibition [1] -8.54% | growth inhibition [2] 4.61% | viability increase [3] -6.94% | viability [4] 80.9% | viability [5] 84.9% | inhibition [6] 0.65% | RAM network inhibition [7] 6.84%

FC(F)(F)c1cccc(-c2ccc(-c3csnn3)o2)c1
inactive: growth inhibition [1] -0.85% | growth inhibition [2] 6.13% | viability increase [3] -0.47% | viability [4] 82.2% | viability [5] 83.6% | inhibition [6] 1.4% | RAM network inhibition [7] 9.48%

CC1CCC(n2c(=S)[nH]c3ccccc3c2=O)CC1 (stereo unspecified)
inactive: growth inhibition [1] 13% | growth inhibition [2] 23% | viability increase [3] -4.34% | viability [4] 81.5% | viability [5] 75.4% | inhibition [6] 0.285% | RAM network inhibition [7] 5.25%

CN1CCN(C(=O)c2cc3c(s2)-c2ccccc2S(=O)(=O)C3)CC1
inactive: growth inhibition [1] -2.05% | growth inhibition [2] -0.515% | viability increase [3] -1.76% | viability [4] 103% | viability [5] 98.5% | inhibition [6] 1.8% | RAM network inhibition [7] 0.72%

CCN(CC)c1ccc(NS(=O)(=O)c2ccc3c(c2)oc(=O)n3C)c(C)c1
inactive: growth inhibition [1] -8.04% | growth inhibition [2] -10.8% | viability increase [3] -2.73% | viability [4] 83.2% | viability [5] 72.6% | inhibition [6] 1.33% | RAM network inhibition [7] -0.57%
